According to ChEMBL document CHEMBL1128566, “Inhibition of human neutrophil elastase. 3. An orally active enol acetate prodrug” (J Med Chem, 1995):

System: Cricetinae gen. sp.
Experiment: Ability to inhibit HNE-induced pulmonary hemorrhage, was examined in vivo in hamsters, after administering the compound orally 30 min prior to intratracheal instillation of 25 microg of HNE
Type: functional
Outline: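 Hamsters dosed po at various doses 30 min before intratracheal HNE (25 μg). Killed 1 h later; trachea cannulated and lavaged three times with saline (0.04 mL/g). Hemorrhage measured as BAL hemoglobin by spectrophotometry. One-way ANOVA with Dunnett's test against vehicle-treated animals (p ≤ 0.05). ED50 extrapolated from dose-response curves.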

Structure (SMILES) | ED50 [mg/kg]
CC(=O)O/C(=C(/NC(=O)[C@@H]1CCCN1C(=O)[C@@H](NC(=O)c1ccc(C(=O)N2CCOCC2)cc1)C(C)C)C(C)C)C(F)(F)F | > 75
CC(=O)O/C(=C(/NC(=O)[C@@H]1CCCN1C(=O)[C@@H](NC(=O)c1ccc(C(=O)N2CCOCC2)cc1)C(C)C)C(C)C)C(F)(F)C(F)(F)F | 9
CC(=O)O/C(=C(/NC(=O)[C@@H]1CCCN1C(=O)[C@@H](NC(=O)c1ccc(C(=O)NS(=O)(=O)c2ccc(Cl)cc2)cc1)C(C)C)C(C)C)C(F)(F)F | > 50
CC(C)C(NC(=O)[C@@H]1CCCN1C(=O)[C@@H](NC(=O)c1ccc(C(=O)N2CCOCC2)cc1)C(C)C)C(=O)C(F)(F)F (some centres not stated) | > 50
CC(C)C(NC(=O)[C@@H]1CCCN1C(=O)[C@@H](NC(=O)c1ccc(C(=O)N2CCOCC2)cc1)C(C)C)C(=O)C(F)(F)C(F)(F)F (some centres not stated) | 15

Target: T1, Neutrophil elastase (Homo sapiens, UniProt P08246)
T1 sequence (P08246 whole entry): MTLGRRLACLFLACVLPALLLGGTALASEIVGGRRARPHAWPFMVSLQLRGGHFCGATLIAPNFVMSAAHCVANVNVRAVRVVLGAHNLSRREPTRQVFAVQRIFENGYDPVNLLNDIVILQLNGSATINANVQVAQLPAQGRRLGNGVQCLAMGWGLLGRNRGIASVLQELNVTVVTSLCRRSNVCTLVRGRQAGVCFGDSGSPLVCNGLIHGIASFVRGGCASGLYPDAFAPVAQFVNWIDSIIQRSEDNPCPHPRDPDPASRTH
Experiment: Binding affinity for purified Human neutrophil elastase was determined in vitro.

Ki [nM] | Structure (SMILES)
150000 | CC(C)[C@H](NC(=O)c1ccc(C(=O)N2CCOCC2)cc1)C(=O)N1CCC[C@H]1C(=O)NCC(=O)C(F)(F)C(F)(F)F
> 2000 | CC(=O)O/C(=C(/NC(=O)[C@@H]1CCCN1C(=O)[C@@H](NC(=O)c1ccc(C(=O)N2CCOCC2)cc1)C(C)C)C(C)C)C(F)(F)C(F)(F)F
8000 | CC(C)=C(NC(=O)[C@@H]1CCCN1C(=O)[C@@H](NC(=O)c1ccc(C(=O)N2CCOCC2)cc1)C(C)C)C(=O)C(F)(F)C(F)(F)F

The remaining lines, values behind:

Structure (SMILES) | Ki [nM]
CC(C)[C@H](NC(=O)OC(C)(C)C)C(=O)N1CCC[C@H]1C(=O)NC(C)(C)C(=O)C(F)(F)C(F)(F)F | > 50000
CC(=O)O/C(=C(/NC(=O)[C@@H]1CCCN1C(=O)[C@@H](NC(=O)c1ccc(C(=O)NS(=O)(=O)c2ccc(Cl)cc2)cc1)C(C)C)C(C)C)C(F)(F)F | 320
CC(=O)O/C(=C(/NC(=O)[C@@H]1CCCN1C(=O)[C@@H](NC(=O)N1CCOCC1)C(C)C)C(C)C)C(F)(F)F | 6300

System: not listed separately
Experiment: Half-life for the conversion of compound to ketone, was examined by 19F NMR spectroscopy in USP-simulated gastric fluid, at 50 degree Centigrade.
Type: ADME
Outline: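 Simulated gastric fluid at pH 1.2 and 50 °C, followed for up to 12 h. Conversion of enol acetate to the parent ketone tracked to give a half-life.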

half-life [h] | Structure (SMILES)
41 | CC(=O)O/C(=C(/NC(=O)[C@@H]1CCCN1C(=O)[C@@H](NC(=O)c1ccc(C(=O)N2CCOCC2)cc1)C(C)C)C(C)C)C(F)(F)F

System: not listed separately
Experiment: Half-life for the conversion of compound to ketone, was examined by 19F NMR spectroscopy in USP-simulated intestinal fluid, at 37 degree Centigrade.
Type: ADME
Outline: (§1)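 Simulated intestinal fluid at pH 7.5, held at 37 or 50 °C. Half-life taken for conversion of enol acetate to the corresponding ketone.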

half-life [h] | Structure (SMILES)
2.9 | CC(=O)O/C(=C(/NC(=O)[C@@H]1CCCN1C(=O)[C@@H](NC(=O)c1ccc(C(=O)N2CCOCC2)cc1)C(C)C)C(C)C)C(F)(F)F
6.6 | CC(=O)O/C(=C(\NC(=O)[C@@H]1CCCN1C(=O)[C@@H](NC(=O)c1ccc(C(=O)N2CCOCC2)cc1)C(C)C)C(C)C)C(F)(F)C(F)(F)F
7.3 | CC(=O)O/C(=C(/NC(=O)[C@@H]1CCCN1C(=O)[C@@H](NC(=O)c1ccc(C(=O)N2CCOCC2)cc1)C(C)C)C(C)C)C(F)(F)C(F)(F)F

Target: T1, Neutrophil elastase
Experiment: Binding affinity for purified Human neutrophil elastase was determined in the presence of pig liver esterase, in vitro.
Outline: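 Partially purified HNE assayed with 12.5 units porcine liver esterase added, at a fixed inhibitor level (66 nM, 100 nM, 133 nM or 1.67 μM, depending on compound). Time course followed; Ki taken from the final rate after the enol acetate was fully hydrolysed. Controls: elastase plus substrate, with or without esterase.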

Ki [nM] | Structure (SMILES)
16 | CC(=O)O/C(=C(/NC(=O)[C@@H]1CCCN1C(=O)[C@@H](NC(=O)c1ccc(C(=O)N2CCOCC2)cc1)C(C)C)C(C)C)C(F)(F)F
25 | CC(=O)O/C(=C(/NC(=O)[C@@H]1CCCN1C(=O)[C@@H](NC(=O)c1ccc(C(=O)N2CCOCC2)cc1)C(C)C)C(C)C)C(F)(F)C(F)(F)F
25 | CC(C)C(=O)O/C(=C(/NC(=O)[C@@H]1CCCN1C(=O)[C@@H](NC(=O)c1ccc(C(=O)N2CCOCC2)cc1)C(C)C)C(C)C)C(F)(F)C(F)(F)F
25 | CCC(=O)O/C(=C(/NC(=O)[C@@H]1CCCN1C(=O)[C@@H](NC(=O)c1ccc(C(=O)N2CCOCC2)cc1)C(C)C)C(C)C)C(F)(F)C(F)(F)F

The remaining lines, values behind:

Structure (SMILES) | Ki [nM]
CC(=O)O/C(=C(/NC(=O)[C@@H]1CCCN1C(=O)[C@@H](NC(=O)c1ccc(C(=O)NS(=O)(=O)c2ccc(Cl)cc2)cc1)C(C)C)C(C)C)C(F)(F)F | 3
CC(=O)O/C(=C(/NC(=O)[C@@H]1CCCN1C(=O)[C@@H](NC(=O)N1CCOCC1)C(C)C)C(C)C)C(F)(F)F | 150

System: not listed separately
Experiment: Half-life for the conversion of compound to ketone, was examined by 19F NMR spectroscopy in USP-simulated intestinal fluid, at 50 degree Centigrade.
Type: ADME
Outline: as §1

half-life [h] | Structure (SMILES)
3.1 | CC(=O)O/C(=C(/NC(=O)[C@@H]1CCCN1C(=O)[C@@H](NC(=O)c1ccc(C(=O)N2CCOCC2)cc1)C(C)C)C(C)C)C(F)(F)C(F)(F)F
1.2 | CC(=O)O/C(=C(/NC(=O)[C@@H]1CCCN1C(=O)[C@@H](NC(=O)c1ccc(C(=O)NS(=O)(=O)c2ccc(Cl)cc2)cc1)C(C)C)C(C)C)C(F)(F)F

System: not listed separately
Experiment: Half-life for the conversion of compound to ketone, was examined by 19F NMR spectroscopy in human blood plasma, at 37 degree Centigrade.
Type: ADME, tissue-based
Outline: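 Human blood plasma incubated at 37 °C. Half-life measured for conversion of enol acetate to the corresponding ketone.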

half-life [h] | Structure (SMILES)
0.25 | CC(=O)O/C(=C(/NC(=O)[C@@H]1CCCN1C(=O)[C@@H](NC(=O)c1ccc(C(=O)N2CCOCC2)cc1)C(C)C)C(C)C)C(F)(F)F
0.667 | CC(=O)O/C(=C(\NC(=O)[C@@H]1CCCN1C(=O)[C@@H](NC(=O)c1ccc(C(=O)N2CCOCC2)cc1)C(C)C)C(C)C)C(F)(F)C(F)(F)F
0.417 | CC(=O)O/C(=C(/NC(=O)[C@@H]1CCCN1C(=O)[C@@H](NC(=O)c1ccc(C(=O)N2CCOCC2)cc1)C(C)C)C(C)C)C(F)(F)C(F)(F)F
0.167 | CC(=O)O/C(=C(/NC(=O)[C@@H]1CCCN1C(=O)[C@@H](NC(=O)c1ccc(C(=O)NS(=O)(=O)c2ccc(Cl)cc2)cc1)C(C)C)C(C)C)C(F)(F)F
